Experimental data: ChEMBL document CHEMBL5143681, “Clerodane Diterpenes from Casearia corymbosa as Allosteric GABAA Receptor Modulators” (J Nat Prod, 2022)
Active and inactive are the calls of the source. No cut-off for these calls is given here.

Columns and labels:
Assay type in all cases: cell-based
[1] = target: T1, GABA-A receptor; alpha-1/beta-2/gamma-2 (Homo sapiens) (UniProt P14867+P47870+P18507); experiment: Positive allosteric modulation of GABAA alpha1beta2gamma2 receptor (unknown origin) stably expressed in CHO cells assessed as activation of GABA-induced response at 5 uM in presence of flumazenil by FLIPR assay; conditions: filed as positive allosteric modulator
Method in brief: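 For the benzodiazepine-site test, α1β2γ2-CHO cells in the FLIPR membrane-potential assay received compound at 5 μM plus flumazenil at 0.001–10 μM, with 2 μM GABA added at 295 s. Activation was the fluorescence change at 270–330 s, normalized to 200 μM GABA. Controls were 2 μM GABA, 200 μM GABA and 0.2% DMSO.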

[2] = target: T1, GABA-A receptor; alpha-1/beta-2/gamma-2 (Homo sapiens); experiment: Additive positive allosteric modulation of GABAA alpha1beta2gamma2 receptor (unknown origin) stably expressed in CHO cells assessed as activation of GABA-induced response at 0.5 to 8 uM in presence of etazolate by FLIPR assay; conditions: filed as positive allosteric modulator, dose 0.5-8 µM
Method in brief: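 In the FLIPR membrane-potential assay on α1β2γ2-CHO cells, compound at 0.5–8.0 μM was tested with etazolate at a fixed concentration (0.78 μM per the methods). 2 μM GABA was added at 295 s. The fluorescence change at 270–330 s was normalized to 200 μM GABA. Controls were 2 μM GABA, 200 μM GABA and 0.2% DMSO.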

[3] = target: T1, GABA-A receptor; alpha-1/beta-2/gamma-2 (Homo sapiens); experiment: Additive positive allosteric modulation of GABAA alpha1beta2gamma2 receptor (unknown origin) stably expressed in CHO cells assessed as activation of GABA-induced response at 0.5 to 8 uM in presence of diazepam by FLIPR assay; conditions: filed as positive allosteric modulator, dose 0.5-8 µM
Method in brief: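 α1β2γ2-CHO cells were run in the FLIPR membrane-potential assay. Activation was the fluorescence change at 270–330 s, normalized to 200 μM GABA. Controls were 2 μM GABA, 200 μM GABA and 0.2% DMSO.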

[4] = target: T1, GABA-A receptor; alpha-1/beta-2/gamma-2 (Homo sapiens); experiment: Positive allosteric modulation of GABAA alpha1beta2gamma2 receptor (unknown origin) stably expressed in CHO cells assessed as activation of GABA-induced response at 10 uM in presence of pregnenolone sulfate by FLIPR assay; conditions: filed as positive allosteric modulator
Method in brief: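 Compound was held at 10 μM with pregnenolone sulfate at 0.001–10 μM in the FLIPR membrane-potential assay on α1β2γ2-CHO cells, and 2 μM GABA was added at 295 s. The fluorescence change at 270–330 s was normalized to 200 μM GABA. Controls were 2 μM GABA, 200 μM GABA and 0.2% DMSO.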

[5] = target: T2, GABA-A receptor; alpha-1/beta-2/gamma-2 (Homo sapiens, UniProt P14867+P18507+P47870); experiment: Positive allosteric modulation of GABAA alpha1beta2gamma2 receptor (unknown origin) stably expressed in CHO cells assessed as activation of GABA-induced response in presence of GABA by FLIPR assay
T2 sequence (P14867 whole entry): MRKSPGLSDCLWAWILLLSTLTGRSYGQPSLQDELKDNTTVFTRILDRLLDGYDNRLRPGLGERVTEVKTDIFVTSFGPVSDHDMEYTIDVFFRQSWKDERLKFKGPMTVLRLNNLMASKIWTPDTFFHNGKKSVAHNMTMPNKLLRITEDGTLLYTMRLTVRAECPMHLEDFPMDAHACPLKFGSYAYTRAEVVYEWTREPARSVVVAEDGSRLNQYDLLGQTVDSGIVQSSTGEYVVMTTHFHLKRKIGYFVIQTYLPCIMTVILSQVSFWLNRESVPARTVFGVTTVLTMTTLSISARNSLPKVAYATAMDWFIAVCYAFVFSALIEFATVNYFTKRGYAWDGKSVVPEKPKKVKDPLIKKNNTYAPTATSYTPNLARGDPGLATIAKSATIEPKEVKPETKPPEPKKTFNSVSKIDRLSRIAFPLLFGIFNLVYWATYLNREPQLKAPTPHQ
T2 sequence (P47870 whole entry): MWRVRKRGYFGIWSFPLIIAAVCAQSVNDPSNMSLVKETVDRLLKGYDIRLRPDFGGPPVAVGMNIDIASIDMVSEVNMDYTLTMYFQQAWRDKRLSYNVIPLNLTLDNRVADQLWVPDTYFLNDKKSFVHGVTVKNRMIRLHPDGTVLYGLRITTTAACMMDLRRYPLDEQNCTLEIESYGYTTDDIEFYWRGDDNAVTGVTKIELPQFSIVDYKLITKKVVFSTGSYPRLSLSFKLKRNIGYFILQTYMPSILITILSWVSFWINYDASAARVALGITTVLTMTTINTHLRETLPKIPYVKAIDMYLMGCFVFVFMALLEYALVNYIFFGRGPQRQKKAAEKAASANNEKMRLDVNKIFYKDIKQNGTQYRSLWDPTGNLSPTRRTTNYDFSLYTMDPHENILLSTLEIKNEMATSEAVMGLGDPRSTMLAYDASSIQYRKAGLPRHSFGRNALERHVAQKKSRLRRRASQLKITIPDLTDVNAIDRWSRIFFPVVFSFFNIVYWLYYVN
T2 sequence (P18507 whole entry): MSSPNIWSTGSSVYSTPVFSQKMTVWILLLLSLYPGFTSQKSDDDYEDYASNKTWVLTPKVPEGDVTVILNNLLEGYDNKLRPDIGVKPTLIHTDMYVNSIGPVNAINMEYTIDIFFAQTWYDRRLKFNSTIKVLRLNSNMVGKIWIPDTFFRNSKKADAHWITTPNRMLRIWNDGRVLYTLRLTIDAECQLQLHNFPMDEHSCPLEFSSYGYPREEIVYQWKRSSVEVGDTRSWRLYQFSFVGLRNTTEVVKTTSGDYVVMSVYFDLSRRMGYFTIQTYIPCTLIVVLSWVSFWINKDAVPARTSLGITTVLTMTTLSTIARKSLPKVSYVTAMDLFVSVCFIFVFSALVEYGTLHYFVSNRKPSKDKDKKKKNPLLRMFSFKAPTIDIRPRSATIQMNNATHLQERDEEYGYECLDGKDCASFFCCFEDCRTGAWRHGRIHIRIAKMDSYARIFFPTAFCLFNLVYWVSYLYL

[6] = target: T1, GABA-A receptor; alpha-1/beta-2/gamma-2 (Homo sapiens); experiment: Additive positive allosteric modulation of GABAA alpha1beta2gamma2 receptor (unknown origin) stably expressed in CHO cells assessed as activation of GABA-induced response at 0.5 to 4 uM in presence of allopregnanolone by FLIPR assay; conditions: filed as positive allosteric modulator, dose 0.5-4 µM, DDE = dose-dependent effect
Method in brief: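 The FLIPR membrane-potential assay used α1β2γ2-CHO cells. Compound was tested at 0.5, 1.0, 2.0 and 4.0 μM together with a fixed 0.25 μM allopregnanolone, and 2 μM GABA was added at 295 s. The fluorescence change at 270–330 s was normalized to 200 μM GABA. Plates included 2 μM GABA, 200 μM GABA and 0.2% DMSO controls.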

EC50 [5] [µM]	Structure (SMILES)	further results
1.4	C=C/C(C)=C/C[C@]1(C)[C@H](C)C[C@H](OC)[C@]23C(=C[C@@H](OC(C)=O)C[C@@H]12)[C@@H](OC(C)=O)O[C@H]3OC(C)=O	Activity [1]: Active; Activity [2]: Active; Activity [3]: Active; Activity [4]: Active; Activity [6]: Dde
12.6	CC1=C2[C@H](/C=C(\C)C(=O)O)CC[C@@H](C)[C@H]2CC1 [VALERENIC ACID]	–
4.6	C=C/C(C)=C/C[C@]1(C)[C@H](C)C[C@H](OC(C)=O)[C@]23C(=C[C@@H](OC(C)=O)C[C@@H]12)[C@@H](OC(C)=O)O[C@H]3OC(C)=O	–
5.8	O=C(/C=C/C=C/c1ccc2c(c1)OCO2)N1CCCCC1 [PIPERINE]	–
0.5	C=C/C(C)=C/C[C@]1(C)[C@H](C)C[C@H](O)[C@]23C(=C[C@@H](OC(C)=O)C[C@@H]12)[C@@H](OC(C)=O)O[C@H]3OC(C)=O	–

Structure (SMILES)	EC50 [5] [µM]	further results
C=CCc1ccc(O)c(-c2cc(CC=C)ccc2O)c1 [MAGNOLOL]	4.8	–
